Measurements from ChEMBL document CHEMBL3120102, “Structure-based design, synthesis and biological evaluation of novel anthra[1,2-d]imidazole-6,11-dione homologues as potential antitumor agents” (2013).

Key:
[1] = biological target: Telomerase reverse transcriptase (Homo sapiens) (UniProt O14746); test: Inhibition of human tert transcriptional activity assessed as SEAP activity at 10 uM after 24 hrs by SEAP reporter assay; design: scale not given: the % may be the effect or the level left
Summary of the method: (§1)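 Reporter assay for hTERT transcriptional activity using secreted alkaline phosphatase. About 2 × 10³ cells per well were grown for 24 h at 37 °C, then given fresh medium. Buffer was added to the medium: 2 M diethanolamine, 1 mM MgCl2 and 20 mM L-homoarginine. p-Nitrophenyl phosphate was added to 12 mM final. The rate of absorbance increase was read at 405 nm.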

[2] = Cytotoxicity against human H1299 cells assessed as cell viability at 1 uM after 48 hrs by MTT assay; assay type: functional; conditions: NCI-H1299, 48 h, read-out: Activity
Summary of the method: (§2)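 About 2×10³ H1299 cells per well were grown for 24 h at 37 °C in 5% CO2. Compound was dissolved in DMSO immediately before use, diluted in complete medium and left on cells for 48 h. MTT was then added for 4 h at 37 °C, followed by SDS/DMF lysis buffer for 16 h at 37 °C. Absorbance was read at 550 nm.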

[3] = Cytotoxicity against human H1299 cells assessed as cell viability at 100 uM after 48 hrs by MTT assay; assay type: functional; conditions: NCI-H1299, 48 h, read-out: Activity; summary of the method: as §2
[4] = biological target: Telomerase reverse transcriptase (Homo sapiens) (UniProt O14746); test: Inhibition of human tert transcriptional activity assessed as SEAP activity at 100 uM after 24 hrs by SEAP reporter assay; design: scale not given: the % may be the effect or the level left; summary of the method: as §1
[5] = Cytotoxicity against human H1299 cells assessed as cell viability at 10 uM after 48 hrs by MTT assay; assay type: functional; conditions: NCI-H1299, 48 h, read-out: Activity; summary of the method: as §2
[6] = biological target: Telomerase reverse transcriptase (Homo sapiens) (UniProt O14746); test: Inhibition of human tert transcriptional activity assessed as SEAP activity at 1 uM after 24 hrs by SEAP reporter assay; design: scale not given: the % may be the effect or the level left; summary of the method: as §1

Sequence of Telomerase reverse transcriptase (Homo sapiens) (O14746 whole entry): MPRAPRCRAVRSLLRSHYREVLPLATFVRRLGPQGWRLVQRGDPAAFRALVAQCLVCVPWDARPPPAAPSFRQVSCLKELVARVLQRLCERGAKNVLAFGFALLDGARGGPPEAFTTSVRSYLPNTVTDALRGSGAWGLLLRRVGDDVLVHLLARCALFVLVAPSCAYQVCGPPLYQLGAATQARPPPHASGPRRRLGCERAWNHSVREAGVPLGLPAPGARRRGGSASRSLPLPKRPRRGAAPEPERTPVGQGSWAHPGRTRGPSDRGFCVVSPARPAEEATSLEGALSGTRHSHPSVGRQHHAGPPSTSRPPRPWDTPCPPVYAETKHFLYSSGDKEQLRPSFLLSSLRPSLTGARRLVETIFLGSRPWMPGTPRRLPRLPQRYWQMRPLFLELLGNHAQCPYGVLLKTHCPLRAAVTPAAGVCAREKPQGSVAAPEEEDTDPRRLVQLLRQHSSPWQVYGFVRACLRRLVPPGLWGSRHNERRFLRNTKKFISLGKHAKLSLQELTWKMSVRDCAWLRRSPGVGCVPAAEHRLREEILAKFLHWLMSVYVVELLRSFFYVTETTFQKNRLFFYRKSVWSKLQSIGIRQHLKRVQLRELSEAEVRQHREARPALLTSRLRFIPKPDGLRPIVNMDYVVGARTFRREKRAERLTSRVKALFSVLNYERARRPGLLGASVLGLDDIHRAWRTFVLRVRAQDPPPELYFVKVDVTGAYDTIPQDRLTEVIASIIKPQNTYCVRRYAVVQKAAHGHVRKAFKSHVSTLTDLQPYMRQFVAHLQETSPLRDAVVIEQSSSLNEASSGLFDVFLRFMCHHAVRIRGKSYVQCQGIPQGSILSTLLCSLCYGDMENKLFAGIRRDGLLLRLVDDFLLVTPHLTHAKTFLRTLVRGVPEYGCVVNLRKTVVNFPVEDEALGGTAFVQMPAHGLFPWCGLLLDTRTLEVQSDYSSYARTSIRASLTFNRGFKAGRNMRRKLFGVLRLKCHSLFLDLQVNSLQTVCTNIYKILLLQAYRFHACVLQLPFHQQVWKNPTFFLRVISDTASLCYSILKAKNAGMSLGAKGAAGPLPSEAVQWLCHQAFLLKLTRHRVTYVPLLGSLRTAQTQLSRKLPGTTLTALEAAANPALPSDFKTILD

| Compound | Activity [1] [%] | viability at 1 µM [2] [%] | viability at 100 µM [3] [%] | Activity [4] [%] | viability at 10 µM [5] [%] | Activity [6] [%] |
| --- | --- | --- | --- | --- | --- | --- |
| O=C1c2ccccc2C(=O)c2c1ccc1nc(SC(=O)N3CCOCC3)[nH]c21 | 87 | 89 | 90 | 71 | 94 | 93 |
| C#CCSc1nc2ccc3c(c2[nH]1)C(=O)c1ccccc1C3=O | 85 | 94 | 75 | 52 | 96 | 94 |
| O=C1c2ccccc2C(=O)c2c1ccc1nc(SCCCCCCCl)[nH]c21 | 98 | 83 | 88 | 53 | 85 | 105 |
| O=C1c2ccccc2C(=O)c2c1ccc1nc(SCCC(=O)N3CCCC3)[nH]c21 | 90 | 107 | 57 | 67 | 110 | 87 |
| CCN(CC)C(=O)CCSc1nc2ccc3c(c2[nH]1)C(=O)c1ccccc1C3=O | 98 | 94 | 44 | 64 | 77 | 97 |
| O=C1c2ccccc2C(=O)c2c1ccc1nc(SCCCCCl)[nH]c21 | 96 | 91 | 83 | 54 | 97 | 100 |
| O=C1c2c(O)ccc(O)c2C(=O)c2c(NCCNCCO)ccc(NCCNCCO)c21 [MITOXANTRONE] | 10 | 24 | 0 | 7 | 0 | 21 |
| O=C1c2ccccc2C(=O)c2c1ccc1nc(SCCCCCBr)[nH]c21 | 58 | 84 | 37 | 41 | 82 | 92 |
| O=C(CCc1ccccc1)Sc1nc2ccc3c(c2[nH]1)C(=O)c1ccccc1C3=O | 95 | 95 | 69 | 81 | 93 | 97 |
| C=CCSc1nc2ccc3c(c2[nH]1)C(=O)c1ccccc1C3=O | 91 | 100 | 79 | 69 | 96 | 97 |
| CCN(CC)C(=O)CSc1nc2ccc3c(c2[nH]1)C(=O)c1ccccc1C3=O | 93 | 97 | 54 | 49 | 90 | 96 |
| Nc1ccc2c(c1N)C(=O)c1ccccc1C2=O | 77 | 105 | 39 |  | 95 |  |
| Cc1cc(C(=O)Sc2nc3ccc4c(c3[nH]2)C(=O)c2ccccc2C4=O)c(C)o1 | 100 | 95 | 95 | 89 | 91 | 104 |
| CCN(CC)C(=O)Sc1nc2ccc3c(c2[nH]1)C(=O)c1ccccc1C3=O | 104 | 118 | 116 | 88 | 119 | 106 |
| CCCN(CCC)C(=O)CSc1nc2ccc3c(c2[nH]1)C(=O)c1ccccc1C3=O | 91 | 95 | 93 | 85 | 86 | 94 |
| CN1CCN(C(=O)Sc2nc3ccc4c(c3[nH]2)C(=O)c2ccccc2C4=O)CC1 | 99 | 102 | 71 | 38 | 120 | 89 |

| Compound | Activity [1] [%] | viability at 1 µM [2] [%] | viability at 100 µM [3] [%] | Activity [4] [%] | viability at 10 µM [5] [%] | Activity [6] [%] |
| --- | --- | --- | --- | --- | --- | --- |
| O=C1c2ccccc2C(=O)c2c1ccc1nc(SCC(=O)N3CCCC3)[nH]c21 | 100 | 89 | 62 | 64 | 102 | 100 |
| O=C1c2ccccc2C(=O)c2c1ccc1nc(SC(=O)N3CCCCC3)[nH]c21 | 104 | 97 | 116 | 81 | 116 | 98 |
| CCCCSc1nc2ccc3c(c2[nH]1)C(=O)c1ccccc1C3=O | 105 | 82 | 77 | 53 | 135 | 111 |
| O=C(Sc1nc2ccc3c(c2[nH]1)C(=O)c1ccccc1C3=O)c1cc(C(F)(F)F)ccc1C(F)(F)F | 96 | 95 | 79 | 75 | 100 | 102 |
| COC(=O)CCCSc1nc2ccc3c(c2[nH]1)C(=O)c1ccccc1C3=O | 83 | 83 | 57 | 61 | 83 | 88 |
| O=C1c2ccccc2C(=O)c2c1ccc1nc(SCC(=O)N3CCOCC3)[nH]c21 | 87 | 91 | 70 | 40 | 88 | 103 |
| O=C1c2ccccc2C(=O)c2c1ccc1nc(SCCC(=O)N3CCOCC3)[nH]c21 | 97 | 99 | 50 | 45 | 102 | 105 |
| Cc1ccccc1CSc1nc2ccc3c(c2[nH]1)C(=O)c1ccccc1C3=O | 83 | 88 | 76 | 29 | 81 | 88 |
| O=C1c2ccccc2C(=O)c2c1ccc1nc(SCCN3CCCCC3)[nH]c21 | 100 | 86 | 30 | 14 | 79 | 111 |
| O=C1c2ccccc2C(=O)c2c1ccc1nc(SC(=O)N3CCCC3)[nH]c21 | 105 | 110 | 124 | 95 | 117 | 96 |
| COc1cccc2c1C(=O)c1c(O)c3c(c(O)c1C2=O)C[C@@](O)(C(=O)CO)C[C@@H]3O[C@H]1C[C@H](N)[C@H](O)[C@H](C)O1 [DOXORUBICIN] | 14 | 17 | 0 | 5 | 0 | 34 |
| COC(=O)/C=C/CSc1nc2ccc3c(c2[nH]1)C(=O)c1ccccc1C3=O | 87 | 98 | 72 | 64 | 75 | 88 |
| O=C1c2ccccc2C(=O)c2c1ccc1nc(SCCN3CCOCC3)[nH]c21 | 105 | 106 | 73 | 36 | 127 | 119 |
| O=C(Sc1nc2ccc3c(c2[nH]1)C(=O)c1ccccc1C3=O)c1ccccc1[N+](=O)[O-] | 92 | 80 | 76 | 81 | 78 | 98 |
| O=C1c2ccccc2C(=O)c2c1ccc1nc(SCCCN3CCCCC3)[nH]c21 | 50 | 71 | 38 | 8 | 70 | 85 |
